# Results gathered from unrelated publications.
# Lines come from different studies, so protocols differ.
# Target: Phosphatidylinositol 4,5-bisphosphate 3-kinase catalytic subunit delta isoform (PIK3CD, Homo sapiens, UniProt O00329)
# Sequence (O00329 1-1044, as in one of the studies): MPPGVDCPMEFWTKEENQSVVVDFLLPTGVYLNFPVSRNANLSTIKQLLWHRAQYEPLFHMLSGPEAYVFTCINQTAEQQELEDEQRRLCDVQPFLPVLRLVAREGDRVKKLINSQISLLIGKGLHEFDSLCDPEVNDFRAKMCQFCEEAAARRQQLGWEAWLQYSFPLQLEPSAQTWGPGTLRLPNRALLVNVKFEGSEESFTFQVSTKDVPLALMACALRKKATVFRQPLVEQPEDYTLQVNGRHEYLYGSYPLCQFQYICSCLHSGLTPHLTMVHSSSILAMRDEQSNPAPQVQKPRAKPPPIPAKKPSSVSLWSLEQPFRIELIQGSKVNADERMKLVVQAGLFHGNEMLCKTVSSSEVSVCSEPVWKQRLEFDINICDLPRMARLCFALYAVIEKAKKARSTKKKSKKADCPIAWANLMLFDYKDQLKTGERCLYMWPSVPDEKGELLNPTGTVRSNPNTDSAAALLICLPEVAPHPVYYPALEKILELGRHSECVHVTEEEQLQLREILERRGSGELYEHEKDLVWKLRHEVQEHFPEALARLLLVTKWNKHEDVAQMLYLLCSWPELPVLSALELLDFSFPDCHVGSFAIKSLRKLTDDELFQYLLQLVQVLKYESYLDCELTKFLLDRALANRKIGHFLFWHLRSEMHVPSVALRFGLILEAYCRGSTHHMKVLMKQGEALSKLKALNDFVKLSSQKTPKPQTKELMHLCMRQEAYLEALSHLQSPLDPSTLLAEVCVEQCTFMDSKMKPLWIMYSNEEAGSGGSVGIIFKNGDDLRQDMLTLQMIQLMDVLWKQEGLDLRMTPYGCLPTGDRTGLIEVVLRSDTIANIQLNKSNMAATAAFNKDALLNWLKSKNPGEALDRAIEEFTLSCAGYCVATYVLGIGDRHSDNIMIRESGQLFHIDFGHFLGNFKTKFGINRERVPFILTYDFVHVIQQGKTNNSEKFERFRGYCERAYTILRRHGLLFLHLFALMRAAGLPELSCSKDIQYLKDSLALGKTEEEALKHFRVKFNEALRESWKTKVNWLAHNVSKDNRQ
Structure (SMILES),test,setting,remaining binding
CC1CCCN1c1nccc(-c2cnn3ncccc23)n1 (centres unmarked),binding,1 µM,100%
CCc1ccccc1C(=O)Nc1n[nH]c2c(C)c(F)c(C3C(C#N)=C(C)N(C)C(C)=C3C#N)cc12,"cell-free assay, competition with immobilised ligand",1 µM,90%
C=CC(=O)N1CCC(C(=O)NCC(=O)N2CCN(c3nc(-c4cnc(N)nc4C(F)F)nc(N4CCOCC4)n3)CC2)CC1,"binding, competition with immobilised ligand",1 µM,19%
O=C(c1ccc(Nc2nccc(-c3cc4ccccc4s3)n2)cc1)N1CCC(N2CCCC2)CC1,"binding, competition with immobilised ligand",1 µM,41%
COc1cnc(Nc2cccc(S(N)(=O)=O)c2)nc1N1CCN(c2ccccc2)C(=O)C1,"binding, competition with immobilised ligand",1 µM,47%
CN(c1ccnc(CNc2nc(Nc3ccc4c(c3)CC(=O)N4)ncc2C(F)(F)F)n1)S(C)(=O)=O,"cell-free assay, competition with immobilised ligand",1 µM,77%
O=C(c1ccc(Nc2ncc(Cl)c(-c3ccc(Cl)s3)n2)cc1)N1CCC(N2CCCC2)CC1,"binding, competition with immobilised ligand",1 µM,100%
C[C@H]1CCN(c2nccc(-c3cnn4ncccc34)n2)C1,binding,1 µM,100%
C[C@H](NC(=O)c1cnc2n1[C@](C)(Cc1ccc(C#N)cc1)C(=O)N2c1cc(Cl)c(F)c(Cl)c1)C(=O)NC1(c2ccccn2)CC1,"cell-free assay, competition with immobilised ligand",1 µM,95%
COc1cnc(Nc2cccc(S(N)(=O)=O)c2)nc1N1CCN(c2ccccc2)CC1,"binding, competition with immobilised ligand",1 µM,81%
CCOCCn1cc(C(=O)Nc2ccc(-n3nc(-c4cccnc4)cc3C(F)(F)F)cn2)ccc1=O,"cell-free assay, competition with immobilised ligand",1 µM,100%
COc1ncc2cc3ccccc3nc2c1C#N,"cell-free assay, competition with immobilised ligand",5 µM,98%
CN(C)c1nccc(-c2cnc3ncccn23)n1,binding,1 µM,50%
COc1ccc2c(c1)O[C@@H](c1ccc(OC)c(OC)c1)C[C@H]2NC(=O)C1(c2ccc3c(c2)OC(F)(F)O3)CC1,"cell-free assay, competition with immobilised ligand",1 µM,97%
c1cnn2ncc(-c3ccnc(N4CCC45COC5)n3)c2c1,binding,1 µM,69%
Cc1cnc(Nc2ccc(C(=O)N3CCC(N4CCCC4)CC3)cc2)nc1-c1cc2ccccc2s1,"binding, competition with immobilised ligand",1 µM,90%
N[C@H]1CCN(c2nccc(-c3cnn4ncccc34)n2)C1,binding,1 µM,100%
O=C(Nc1c[nH]nc1C(=O)NC1CCNCC1)c1cc(F)cc(F)c1,"binding, competition with immobilised ligand",1 µM,100%
CN(c1nccc(-c2cnn3ncccc23)n1)C1CC1,binding,1 µM,100%
Cc1cc(-n2nc(Cc3cc(F)cc(C(F)(F)F)c3)nc2C)ccc1C(N)=O,"cell-free assay, competition with immobilised ligand",1 µM,52%
